Experimental data published in BindingDB's records for doi:10.1021/np070447m (2008).

Assays:
[1] = target: RAC-alpha serine/threonine-protein kinase (Homo sapiens, UniProt P31749); assay: Inhibition of recombinant AKT1
Procedure, shortened: (§1)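 Purified recombinant kinase, 50 µL reaction. 1 µM [γ-33P]-ATP with substrate; compound added in 10% DMSO. Tested over several concentrations; IC50 in g/mL.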

[2] = target: Serine/threonine-protein kinase PLK1 (Homo sapiens, UniProt P53350); assay: Inhibition of recombinant PLK1
Sequence of Serine/threonine-protein kinase PLK1 (P53350 whole entry): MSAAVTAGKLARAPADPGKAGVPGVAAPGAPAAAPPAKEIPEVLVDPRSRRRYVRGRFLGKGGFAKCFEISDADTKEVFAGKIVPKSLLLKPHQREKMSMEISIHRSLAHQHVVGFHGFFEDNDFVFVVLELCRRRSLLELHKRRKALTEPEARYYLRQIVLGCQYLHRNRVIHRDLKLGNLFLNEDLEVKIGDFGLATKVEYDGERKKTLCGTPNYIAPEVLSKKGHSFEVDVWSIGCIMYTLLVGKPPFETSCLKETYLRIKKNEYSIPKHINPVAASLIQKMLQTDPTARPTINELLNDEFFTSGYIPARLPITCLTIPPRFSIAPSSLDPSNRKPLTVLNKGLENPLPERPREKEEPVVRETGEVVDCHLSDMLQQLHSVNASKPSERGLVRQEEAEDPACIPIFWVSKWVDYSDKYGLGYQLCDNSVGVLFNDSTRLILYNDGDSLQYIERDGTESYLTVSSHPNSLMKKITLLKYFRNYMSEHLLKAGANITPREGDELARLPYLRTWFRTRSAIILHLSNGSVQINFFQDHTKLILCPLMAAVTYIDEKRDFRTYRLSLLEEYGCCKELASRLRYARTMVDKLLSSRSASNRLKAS

[3] = target: Cyclin-dependent kinase 2 (Homo sapiens, UniProt P24941); assay: Inhibition of recombinant CDK2/CycA; procedure, shortened: as §1
[4] = target: Casein kinase II subunit alpha (Homo sapiens, UniProt P68400); assay: Inhibition of recombinant CK2alpha1; procedure, shortened: as §1
Sequence of Casein kinase II subunit alpha (P68400 whole entry): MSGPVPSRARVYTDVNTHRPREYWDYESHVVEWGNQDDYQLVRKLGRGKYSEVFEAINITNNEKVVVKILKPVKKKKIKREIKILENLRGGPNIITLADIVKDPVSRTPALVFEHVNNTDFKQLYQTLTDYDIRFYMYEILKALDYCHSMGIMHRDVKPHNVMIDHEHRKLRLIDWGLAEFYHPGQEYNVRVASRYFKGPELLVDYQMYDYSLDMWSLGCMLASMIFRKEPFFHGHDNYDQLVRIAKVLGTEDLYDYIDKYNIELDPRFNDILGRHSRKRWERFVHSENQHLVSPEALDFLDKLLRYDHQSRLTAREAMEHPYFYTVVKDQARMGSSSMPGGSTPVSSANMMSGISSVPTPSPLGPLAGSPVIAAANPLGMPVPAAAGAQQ

[5] = target: Receptor tyrosine-protein kinase erbB-2 (Homo sapiens, UniProt P04626); assay: Inhibition of recombinant ERBB2
Sequence of Receptor tyrosine-protein kinase erbB-2 (P04626 whole entry): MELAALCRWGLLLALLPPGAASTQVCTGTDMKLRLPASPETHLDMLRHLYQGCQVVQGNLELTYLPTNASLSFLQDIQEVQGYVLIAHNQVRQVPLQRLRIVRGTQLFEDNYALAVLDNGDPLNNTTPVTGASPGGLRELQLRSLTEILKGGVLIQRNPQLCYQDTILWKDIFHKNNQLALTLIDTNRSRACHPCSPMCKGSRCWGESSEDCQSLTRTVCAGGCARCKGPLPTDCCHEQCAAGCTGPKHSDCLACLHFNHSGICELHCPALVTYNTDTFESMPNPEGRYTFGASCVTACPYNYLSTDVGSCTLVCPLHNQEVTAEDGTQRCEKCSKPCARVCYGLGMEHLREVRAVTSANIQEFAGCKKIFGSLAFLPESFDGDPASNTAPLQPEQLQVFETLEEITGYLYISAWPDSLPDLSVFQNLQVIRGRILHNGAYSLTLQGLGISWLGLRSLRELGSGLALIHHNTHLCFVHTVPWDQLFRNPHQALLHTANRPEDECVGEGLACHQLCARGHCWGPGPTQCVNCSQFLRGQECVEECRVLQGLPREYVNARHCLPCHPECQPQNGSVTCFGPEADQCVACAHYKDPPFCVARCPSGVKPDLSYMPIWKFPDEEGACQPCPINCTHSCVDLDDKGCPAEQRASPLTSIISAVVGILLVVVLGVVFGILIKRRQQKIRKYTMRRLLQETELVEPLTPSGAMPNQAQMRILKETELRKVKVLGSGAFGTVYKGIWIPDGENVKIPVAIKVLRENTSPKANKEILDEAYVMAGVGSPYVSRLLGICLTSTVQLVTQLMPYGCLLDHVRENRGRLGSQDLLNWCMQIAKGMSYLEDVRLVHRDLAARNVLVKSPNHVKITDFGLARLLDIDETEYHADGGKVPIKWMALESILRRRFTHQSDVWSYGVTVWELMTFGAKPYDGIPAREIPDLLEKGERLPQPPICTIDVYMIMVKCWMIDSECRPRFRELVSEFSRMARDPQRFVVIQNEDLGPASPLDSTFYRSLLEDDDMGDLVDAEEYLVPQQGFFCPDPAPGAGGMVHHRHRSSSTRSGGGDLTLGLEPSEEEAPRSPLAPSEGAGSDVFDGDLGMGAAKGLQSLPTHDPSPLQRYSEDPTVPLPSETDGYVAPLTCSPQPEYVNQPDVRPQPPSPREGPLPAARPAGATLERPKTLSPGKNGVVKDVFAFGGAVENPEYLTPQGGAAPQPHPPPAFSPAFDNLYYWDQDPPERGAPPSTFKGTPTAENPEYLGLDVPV

[6] = target: Vascular endothelial growth factor receptor 2 (Homo sapiens, UniProt P35968); assay: Inhibition of recombinant VEGFR2; procedure, shortened: as §1
[7] = target: Insulin-like growth factor 1 receptor (Homo sapiens, UniProt P08069); assay: Inhibition of recombinant IGF1R; procedure, shortened: as §1
[8] = target: T1, Serine/threonine-protein kinase PLK4 (Homo sapiens, UniProt O00444); assay: Inhibition of recombinant SAK
T1 sequence (O00444 whole entry): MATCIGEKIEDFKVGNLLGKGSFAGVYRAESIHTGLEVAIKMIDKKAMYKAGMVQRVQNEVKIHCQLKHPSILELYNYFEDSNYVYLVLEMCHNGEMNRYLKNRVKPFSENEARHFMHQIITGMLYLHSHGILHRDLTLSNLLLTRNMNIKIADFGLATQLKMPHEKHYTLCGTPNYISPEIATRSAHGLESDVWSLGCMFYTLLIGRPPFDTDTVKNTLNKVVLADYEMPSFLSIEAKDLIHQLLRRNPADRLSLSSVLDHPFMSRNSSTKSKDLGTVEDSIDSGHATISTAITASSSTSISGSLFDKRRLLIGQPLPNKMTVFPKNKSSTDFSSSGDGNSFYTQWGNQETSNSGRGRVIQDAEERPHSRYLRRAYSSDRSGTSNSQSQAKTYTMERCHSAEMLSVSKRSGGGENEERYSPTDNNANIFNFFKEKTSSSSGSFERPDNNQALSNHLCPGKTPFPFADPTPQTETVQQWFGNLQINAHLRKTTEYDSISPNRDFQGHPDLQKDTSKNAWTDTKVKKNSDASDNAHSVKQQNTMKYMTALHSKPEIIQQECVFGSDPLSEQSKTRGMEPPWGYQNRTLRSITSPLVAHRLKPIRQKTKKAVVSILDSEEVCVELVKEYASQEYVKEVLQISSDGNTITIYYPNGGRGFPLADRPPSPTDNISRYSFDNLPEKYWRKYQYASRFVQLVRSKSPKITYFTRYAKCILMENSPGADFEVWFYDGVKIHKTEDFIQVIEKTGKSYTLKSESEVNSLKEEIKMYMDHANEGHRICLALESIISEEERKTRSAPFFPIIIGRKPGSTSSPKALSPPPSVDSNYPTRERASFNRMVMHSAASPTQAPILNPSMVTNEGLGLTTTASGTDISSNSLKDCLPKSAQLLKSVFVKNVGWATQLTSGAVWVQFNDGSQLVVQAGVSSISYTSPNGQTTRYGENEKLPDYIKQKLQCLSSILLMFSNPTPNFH

[9] = target: Vascular endothelial growth factor receptor 3 (Homo sapiens, UniProt P35916); assay: Inhibition of recombinant VEGFR3; procedure, shortened: as §1
[10] = target: T2, Receptor-type tyrosine-protein kinase FLT3 (Homo sapiens, UniProt P36888); assay: Inhibition of recombinant FLT3; procedure, shortened: as §1
T2 sequence (P36888 whole entry): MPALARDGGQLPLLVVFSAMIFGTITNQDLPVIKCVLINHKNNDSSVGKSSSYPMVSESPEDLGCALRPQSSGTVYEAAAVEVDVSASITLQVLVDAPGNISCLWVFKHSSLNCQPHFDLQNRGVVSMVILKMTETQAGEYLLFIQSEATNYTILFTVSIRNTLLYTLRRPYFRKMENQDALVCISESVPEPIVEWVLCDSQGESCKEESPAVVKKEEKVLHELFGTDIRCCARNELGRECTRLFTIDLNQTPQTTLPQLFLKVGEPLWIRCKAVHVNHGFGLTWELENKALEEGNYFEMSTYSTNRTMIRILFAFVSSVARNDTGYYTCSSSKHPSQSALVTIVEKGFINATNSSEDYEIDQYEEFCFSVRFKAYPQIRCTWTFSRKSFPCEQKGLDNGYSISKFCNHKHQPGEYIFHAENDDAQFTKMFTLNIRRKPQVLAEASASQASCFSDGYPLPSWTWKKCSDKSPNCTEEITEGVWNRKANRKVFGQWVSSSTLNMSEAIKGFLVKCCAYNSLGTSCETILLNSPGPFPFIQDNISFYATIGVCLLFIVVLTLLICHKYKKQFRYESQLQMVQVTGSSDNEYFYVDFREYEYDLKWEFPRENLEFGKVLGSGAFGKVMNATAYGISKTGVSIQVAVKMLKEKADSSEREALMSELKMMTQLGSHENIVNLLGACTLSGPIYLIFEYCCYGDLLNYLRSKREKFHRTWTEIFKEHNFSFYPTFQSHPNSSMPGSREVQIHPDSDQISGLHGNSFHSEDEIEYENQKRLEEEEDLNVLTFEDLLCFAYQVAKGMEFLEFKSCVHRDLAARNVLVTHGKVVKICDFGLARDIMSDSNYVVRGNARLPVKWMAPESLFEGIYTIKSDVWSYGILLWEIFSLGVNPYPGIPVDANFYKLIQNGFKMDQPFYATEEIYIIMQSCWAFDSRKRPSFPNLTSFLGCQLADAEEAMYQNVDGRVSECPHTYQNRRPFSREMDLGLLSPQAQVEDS

[11] = target: T3, NUAK family SNF1-like kinase 1 (Homo sapiens, UniProt O60285); assay: Inhibition of recombinant ARK5
T3 sequence (O60285 whole entry): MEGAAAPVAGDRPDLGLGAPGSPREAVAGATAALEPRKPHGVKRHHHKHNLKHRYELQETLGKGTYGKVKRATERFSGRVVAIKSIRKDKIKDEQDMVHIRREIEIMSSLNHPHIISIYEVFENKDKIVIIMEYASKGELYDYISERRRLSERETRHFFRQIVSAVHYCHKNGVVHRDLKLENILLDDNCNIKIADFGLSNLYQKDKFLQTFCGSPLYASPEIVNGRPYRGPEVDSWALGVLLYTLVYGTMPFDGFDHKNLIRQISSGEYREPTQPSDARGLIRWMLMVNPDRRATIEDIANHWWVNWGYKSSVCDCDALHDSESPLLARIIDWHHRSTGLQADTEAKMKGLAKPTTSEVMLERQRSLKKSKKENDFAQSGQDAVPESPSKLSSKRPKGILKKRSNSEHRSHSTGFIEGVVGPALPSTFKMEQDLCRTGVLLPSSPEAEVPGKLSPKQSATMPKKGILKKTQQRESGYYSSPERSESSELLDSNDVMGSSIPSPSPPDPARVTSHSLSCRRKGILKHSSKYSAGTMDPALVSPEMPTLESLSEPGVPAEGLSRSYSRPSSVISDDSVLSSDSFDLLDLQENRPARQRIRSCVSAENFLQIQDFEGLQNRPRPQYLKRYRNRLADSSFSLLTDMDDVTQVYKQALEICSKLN

Aurora kinase B = Aurora kinase B (Homo sapiens, UniProt Q96GD4); assay: Inhibition of recombinant Aurora B; procedure, shortened: as §1
Sequence of Aurora kinase B (Q96GD4 whole entry): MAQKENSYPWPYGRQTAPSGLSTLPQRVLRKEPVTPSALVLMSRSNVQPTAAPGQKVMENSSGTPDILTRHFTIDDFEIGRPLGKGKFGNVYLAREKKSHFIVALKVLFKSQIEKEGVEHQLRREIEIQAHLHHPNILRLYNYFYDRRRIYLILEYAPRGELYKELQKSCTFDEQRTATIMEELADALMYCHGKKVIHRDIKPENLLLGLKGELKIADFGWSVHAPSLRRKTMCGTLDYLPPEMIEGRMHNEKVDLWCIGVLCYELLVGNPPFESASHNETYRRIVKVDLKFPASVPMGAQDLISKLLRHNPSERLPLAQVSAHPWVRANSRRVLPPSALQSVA

Aurora kinase A = target: T4, Aurora kinase A (Homo sapiens, UniProt O14965); assay: Inhibition of recombinant Aurora A; procedure, shortened: as §1
T4 sequence (O14965 whole entry): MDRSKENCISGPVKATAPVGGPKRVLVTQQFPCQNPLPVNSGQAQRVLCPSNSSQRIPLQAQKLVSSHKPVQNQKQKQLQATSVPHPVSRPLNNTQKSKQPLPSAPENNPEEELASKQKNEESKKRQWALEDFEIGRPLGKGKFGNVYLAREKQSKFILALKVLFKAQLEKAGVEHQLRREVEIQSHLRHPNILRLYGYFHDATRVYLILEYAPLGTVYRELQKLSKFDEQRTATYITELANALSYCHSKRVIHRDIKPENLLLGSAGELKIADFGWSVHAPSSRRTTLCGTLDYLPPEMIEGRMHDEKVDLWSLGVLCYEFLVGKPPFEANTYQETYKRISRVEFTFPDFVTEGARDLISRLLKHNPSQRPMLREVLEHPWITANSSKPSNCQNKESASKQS

[12] = target: Serine/threonine-protein kinase B-raf (Homo sapiens, UniProt P15056, V600E); assay: Inhibition of recombinant B-RAF-V600E mutant; procedure, shortened: as §1
Sequence of Serine/threonine-protein kinase B-raf (P15056 2-766 V600E limits assumed): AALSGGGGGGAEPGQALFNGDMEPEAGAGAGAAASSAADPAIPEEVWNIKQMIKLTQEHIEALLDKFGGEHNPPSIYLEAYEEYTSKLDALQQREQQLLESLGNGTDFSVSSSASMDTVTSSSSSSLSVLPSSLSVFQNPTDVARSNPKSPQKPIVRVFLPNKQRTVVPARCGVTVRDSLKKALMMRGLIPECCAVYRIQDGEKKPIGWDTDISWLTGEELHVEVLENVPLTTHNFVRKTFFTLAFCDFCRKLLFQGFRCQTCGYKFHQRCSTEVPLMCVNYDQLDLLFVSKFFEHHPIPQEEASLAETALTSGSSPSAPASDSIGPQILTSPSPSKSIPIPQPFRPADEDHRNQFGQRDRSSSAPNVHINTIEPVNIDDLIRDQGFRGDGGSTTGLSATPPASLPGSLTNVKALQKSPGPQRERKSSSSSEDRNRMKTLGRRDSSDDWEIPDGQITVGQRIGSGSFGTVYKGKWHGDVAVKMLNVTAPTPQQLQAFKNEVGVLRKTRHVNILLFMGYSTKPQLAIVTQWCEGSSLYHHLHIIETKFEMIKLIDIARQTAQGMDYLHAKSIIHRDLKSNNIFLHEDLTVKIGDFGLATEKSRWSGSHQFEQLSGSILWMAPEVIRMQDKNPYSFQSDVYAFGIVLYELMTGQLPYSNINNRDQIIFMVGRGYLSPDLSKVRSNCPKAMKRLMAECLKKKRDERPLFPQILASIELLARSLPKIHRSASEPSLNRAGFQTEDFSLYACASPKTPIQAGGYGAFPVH

[13] = target: Mitogen-activated protein kinase kinase kinase 8 (Homo sapiens, UniProt P41279); assay: Inhibition of recombinant COT
[14] = target: Platelet-derived growth factor receptor beta (Homo sapiens, UniProt P09619); assay: Inhibition of recombinant PDGFRbeta
Sequence of Platelet-derived growth factor receptor beta (P09619 whole entry): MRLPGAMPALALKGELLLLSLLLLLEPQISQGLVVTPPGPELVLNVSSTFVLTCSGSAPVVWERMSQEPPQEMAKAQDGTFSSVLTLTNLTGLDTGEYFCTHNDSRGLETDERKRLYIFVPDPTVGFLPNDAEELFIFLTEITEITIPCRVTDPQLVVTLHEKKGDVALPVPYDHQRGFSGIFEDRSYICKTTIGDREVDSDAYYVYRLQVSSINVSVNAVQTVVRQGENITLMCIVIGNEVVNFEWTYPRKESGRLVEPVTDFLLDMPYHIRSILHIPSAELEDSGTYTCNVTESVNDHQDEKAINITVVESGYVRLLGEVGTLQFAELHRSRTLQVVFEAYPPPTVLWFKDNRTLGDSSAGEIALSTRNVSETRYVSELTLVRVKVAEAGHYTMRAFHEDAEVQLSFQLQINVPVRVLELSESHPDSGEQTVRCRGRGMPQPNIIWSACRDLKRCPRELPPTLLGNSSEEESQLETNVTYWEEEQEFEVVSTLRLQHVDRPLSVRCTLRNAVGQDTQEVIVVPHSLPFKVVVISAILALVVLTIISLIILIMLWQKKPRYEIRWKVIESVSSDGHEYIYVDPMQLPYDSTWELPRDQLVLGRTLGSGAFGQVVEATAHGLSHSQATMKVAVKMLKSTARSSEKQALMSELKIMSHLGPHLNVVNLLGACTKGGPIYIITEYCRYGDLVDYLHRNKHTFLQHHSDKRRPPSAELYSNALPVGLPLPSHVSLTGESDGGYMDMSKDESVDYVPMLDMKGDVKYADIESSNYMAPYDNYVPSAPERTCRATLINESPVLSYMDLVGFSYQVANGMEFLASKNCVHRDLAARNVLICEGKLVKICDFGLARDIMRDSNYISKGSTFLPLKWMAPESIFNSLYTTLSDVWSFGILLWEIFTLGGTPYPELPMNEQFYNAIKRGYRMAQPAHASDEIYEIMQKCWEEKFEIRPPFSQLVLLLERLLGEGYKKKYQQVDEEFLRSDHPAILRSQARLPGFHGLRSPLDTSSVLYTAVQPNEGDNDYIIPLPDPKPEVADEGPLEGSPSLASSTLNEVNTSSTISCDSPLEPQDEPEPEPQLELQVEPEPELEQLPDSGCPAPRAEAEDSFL

Focal adhesion kinase 1 = Focal adhesion kinase 1 (Homo sapiens, UniProt Q05397); assay: Inhibition of recombinant FAK
[15] = target: Cyclin-dependent kinase 4/G1/S-specific cyclin-D1 (Homo sapiens, UniProt P11802); assay: Inhibition of recombinant CDK4/CycD1
Ephrin type-B receptor 4 = target: T5, Ephrin type-B receptor 4 (Homo sapiens, UniProt P54760); assay: Inhibition of recombinant EPHB4; procedure, shortened: as §1
T5 sequence (P54760 whole entry): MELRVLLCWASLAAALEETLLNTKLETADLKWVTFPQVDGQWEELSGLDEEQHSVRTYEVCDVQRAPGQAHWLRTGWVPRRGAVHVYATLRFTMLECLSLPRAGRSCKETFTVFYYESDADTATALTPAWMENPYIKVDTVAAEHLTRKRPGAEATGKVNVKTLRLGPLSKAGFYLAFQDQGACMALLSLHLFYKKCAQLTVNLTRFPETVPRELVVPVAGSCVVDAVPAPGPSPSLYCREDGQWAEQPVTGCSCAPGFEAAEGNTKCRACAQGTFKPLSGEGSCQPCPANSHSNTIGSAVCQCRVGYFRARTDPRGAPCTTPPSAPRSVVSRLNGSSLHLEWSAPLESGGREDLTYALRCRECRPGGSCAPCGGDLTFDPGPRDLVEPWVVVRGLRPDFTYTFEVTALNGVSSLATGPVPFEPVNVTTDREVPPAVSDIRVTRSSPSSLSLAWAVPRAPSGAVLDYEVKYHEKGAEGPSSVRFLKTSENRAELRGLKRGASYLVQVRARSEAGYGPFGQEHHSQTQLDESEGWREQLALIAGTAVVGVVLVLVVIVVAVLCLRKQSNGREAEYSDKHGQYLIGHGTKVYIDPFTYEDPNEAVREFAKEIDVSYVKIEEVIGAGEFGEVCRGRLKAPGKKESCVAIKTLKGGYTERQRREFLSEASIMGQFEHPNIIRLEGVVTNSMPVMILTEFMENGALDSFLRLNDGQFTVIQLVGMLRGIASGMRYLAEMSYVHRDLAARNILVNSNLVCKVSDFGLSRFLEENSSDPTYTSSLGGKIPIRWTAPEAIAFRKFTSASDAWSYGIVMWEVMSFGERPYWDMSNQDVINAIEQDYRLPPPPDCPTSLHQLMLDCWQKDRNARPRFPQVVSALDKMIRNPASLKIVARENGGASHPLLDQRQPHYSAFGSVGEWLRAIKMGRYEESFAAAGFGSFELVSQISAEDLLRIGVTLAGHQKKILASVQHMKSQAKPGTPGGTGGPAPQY

Angiopoietin-1 receptor = Angiopoietin-1 receptor (Homo sapiens, UniProt Q02763); assay: Inhibition of recombinant TIE2

Sequence of RAC-alpha serine/threonine-protein kinase (P31749 whole entry): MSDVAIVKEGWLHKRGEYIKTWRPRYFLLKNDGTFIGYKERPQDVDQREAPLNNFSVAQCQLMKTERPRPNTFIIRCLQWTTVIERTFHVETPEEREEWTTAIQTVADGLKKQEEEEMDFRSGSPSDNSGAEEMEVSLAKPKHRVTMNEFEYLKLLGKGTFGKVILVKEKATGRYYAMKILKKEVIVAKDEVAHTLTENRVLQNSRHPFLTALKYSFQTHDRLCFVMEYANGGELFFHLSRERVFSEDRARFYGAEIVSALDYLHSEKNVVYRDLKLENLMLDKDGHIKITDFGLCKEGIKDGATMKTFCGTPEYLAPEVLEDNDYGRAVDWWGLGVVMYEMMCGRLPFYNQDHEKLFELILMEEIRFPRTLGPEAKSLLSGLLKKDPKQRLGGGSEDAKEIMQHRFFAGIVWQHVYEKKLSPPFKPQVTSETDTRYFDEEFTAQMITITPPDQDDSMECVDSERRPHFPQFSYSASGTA

| Structure (SMILES) | IC50 [1] [µM] | IC50 [2] [µM] | IC50 [3] [µM] | IC50 [4] [µM] | IC50 [5] [µM] | IC50 [10] [µM] | IC50 [11] [µM] | also measured |
| --- | --- | --- | --- | --- | --- | --- | --- | --- |
| Cc1cc(O)c(O)cc1-c1cc(O)cc(O)c1C(=O)O [Desmethylaltenusin] | > 36.2 | > 36.2 | > 36.2 | > 36.2 | > 36.2 | – | – | – |
| COc1cc(O)c2c(=O)oc3cc(O)cc(C)c3c2c1 | – | – | – | > 36.7 | – | – | – | – |
| COc1cc(O)c2c(=O)oc3c(O)c(O)cc(C)c3c2c1 | – | – | – | > 34.6 | – | 1.83 | 1.21 | IC50 [6]: 2.22 µM; IC50 [7]: 3.15 µM; IC50 [8]: 2.87 µM; IC50 [9]: 1.35 µM |
| O=C1C[C@H](O)[C@@H]2c3c(ccc(O)c31)-c1ccc(O)c3c1[C@@]2(O)CCC3=O [Altertoxin I] | > 28.3 | > 28.3 | > 28.3 | > 28.3 | > 28.3 | 1.87 | – | IC50 (Aurora kinase B): 2.78 µM |
| Cc1cc(O)cc2oc(=O)c3c(O)cc(OS(=O)(=O)O)cc3c12 [Alternariol 5-O-Sulfate] | > 29.5 | – | 2.48 | – | – | 0.975 | 2.21 | IC50 [6]: 2.06 µM; IC50 (Aurora kinase B): 0.65 µM; IC50 (Aurora kinase A): 1.15 µM; IC50 [8]: 1.12 µM; IC50 [12]: 2.18 µM |
| COc1cc(O)c(C(=O)O)c(C2=C(C)C[C@@H](O)C2=O)c1 [Alternarienonic Acid] | > 35.9 | > 35.9 | > 35.9 | > 35.9 | > 35.9 | – | – | IC50 [13]: > 35.9 µM; IC50 [14]: > 35.9 µM; IC50 (Focal adhesion kinase 1): > 35.9 µM; IC50 [15]: > 35.9 µM; IC50 (Ephrin type-B receptor 4): > 35.9 µM; IC50 (Angiopoietin-1 receptor): > 35.9 µM |
| Cc1cc(O)cc2oc(=O)c3c(O)cc(O)cc3c12 [CHEBI:64983] | > 38.7 | – | – | – | – | – | 3.67 | IC50 (Aurora kinase A): 2.82 µM; IC50 [14]: 3.44 µM; IC50 (Ephrin type-B receptor 4): > 38.7 µM |
